From ChEMBL document CHEMBL4373643, “Synthesis and biological evaluation of structurally diverse α-conformationally restricted chalcones and related analogues” (Medchemcomm, 2019) come the findings set out here.

One data set addresses Tubulin. Nature of the data set: Inhibition of tubulin polymerization (unknown origin) incubated for 10 mins by spectrophotometry. Type of data set: protein-complex assay, Homo sapiens.
The test system of a further data set is NCI-H460. As to the kind of experiment: Cytotoxicity against human NCI-H460 cells assessed as reduction in cell viability incubated for 48 hrs by SRB assay. Type of data set: functional. The following applies: NCI-H460, 48 h. In a few lines:
(§1)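 Cells from ATCC, plated at 7000–8000 cells/well in DMEM with 5% FBS and 1% gentamicin and left 24 h at 37 °C, 5% CO2. Compounds from a 10 mg mL–1 DMSO stock were serially diluted and added for 48 h. Cells were fixed with TCA (10% final), stained with SRB, and the dye solubilized in 10 mM Tris. A540 was normalized to A630, and GI50 was taken as 50% reduction in net protein increase.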

The next data set has as its system DU-145. As to the kind of experiment: Cytotoxicity against human DU145 cells assessed as reduction in cell viability incubated for 48 hrs by SRB assay. Type of data set: functional. The following applies: DU-145, 48 h. In short, it runs like this:
as §1
In general terms: Sulforhodamine B stains cellular protein and so reports cell mass.

For a further data set, the system named is SK-OV-3. As to the kind of experiment: Cytotoxicity against human SKOV3 cells assessed as reduction in cell viability incubated for 48 hrs by SRB assay. Type of data set: functional. The conditions noted are these: SK-OV-3, 48 h. In short, it runs like this: as §1
For another data set, the system named is HUVEC. As to the kind of experiment: Cytotoxicity against HUVEC assessed as reduction in cell viability incubated for 48 hrs by SRB assay. Type of data set: cell-based. The conditions noted are these: human. In short, it runs like this:
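HUVECs were grown in M200 with VEGF kit supplements in collagen I coated flasks, then plated at 9000 cells/well and given 48 h to attach. Compounds were added as 10-fold serial dilutions in M200 with LSGS kit, 1% gentamicin and 1% amphotericin B. Growth was read by SRB assay, and GI50 was taken as the concentration inhibiting growth by 50%.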

A further data set concerns the target Tubulin (Homo sapiens) (UniProt P68371+Q9H4B7+P0DPH7+P68366+Q13509+Q71U36+P04350+Q3ZCM7+P07437+P68363+Q9BQE3+Q6PEY2+Q13885+Q9BVA1+Q9BUF5). As to the kind of experiment: Inhibition of [3H]colchicine binding to tubulin (unknown origin) at 5 uM incubated for 10 mins by scintillation counting method relative to control. Type of data set: protein-complex assay.
A short description of data set [1]: Selectivity index, ratio of GI50 for HUVEC to GI50 for human NCI-H460 cells. Type of data set: toxicity. The following applies: HUVEC versus NCI-H460 cells, read-out: RatioGI50.
Data set [2] is described as follows: Selectivity index, ratio of GI50 for HUVEC to GI50 for human DU145 cells. Type of data set: toxicity. The conditions noted are these: HUVEC versus DU145 cells, read-out: RatioGI50.
Data set [3] in a line: Selectivity index, ratio of GI50 for HUVEC to GI50 for human SKOV3 cells. Type of data set: toxicity. The following applies: HUVEC versus SKOV3 cells, read-out: RatioGI50.

In the case of `COc1ccc2c(c1N)CC/C(=C\c1cc(OC)c(OC)c(OC)c1)C2=O`, at Tubulin, the IC50 (usually the midpoint of a concentration-inhibition curve) was greater than 20 µM. Further, the 50% growth inhibitory concentration (GI50) – broadly, the concentration at which growth is held to half of that of the control – in the data set with NCI-H460 is 46.4 µM; with DU-145, 32.4 µM; with SK-OV-3, greater than 135 µM. Besides, the Activity entry in the data set with HUVEC is given as “Toxic”.

Regarding `COc1cc(/C=C2\CCc3c(ccc(OC)c3[N+](=O)[O-])C2=O)cc(OC)c1OC`, the IC50 at Tubulin was greater than 20 µM. Besides, the GI50 was 36.3 µM in the data set with NCI-H460, 37.6 µM in the data set on DU-145 and 23.5 µM in the data set with SK-OV-3.

Take `COc1cc(Cc2ccc3c(Br)c(OC)ccc3c2O)cc(OC)c1OC`: the GI50 in the data set with NCI-H460 stood at 5.92 µM; in the data set with DU-145 it was 6.17 µM; in the data set with SK-OV-3, 18.3 µM.

On Tubulin, `COc1ccc2c(c1)CC/C(=C\c1cc(OC)c(OC)c(OC)c1)C2=O` displayed an IC50 greater than 20 µM. Also, the GI50 in the data set on NCI-H460 was 22.4 µM; in the data set with DU-145, 22.6 µM; with SK-OV-3, 40.3 µM.

As for `COc1ccc2c(c1)CCC/C(=C\c1cc(OC)c(OC)c(OC)c1)C2=O`, at Tubulin, the IC50 was greater than 20 µM. Also, the GI50 stood at 6.57 µM in the data set on NCI-H460, 9.71 µM in the data set with DU-145 and 12 µM in the data set with SK-OV-3.

As to `COc1cc(Cc2ccc3c([N+](=O)[O-])c(OC)ccc3c2O)cc(OC)c1OC`, the GI50 in the data set on NCI-H460 is 22.9 µM; with DU-145, 18.6 µM; with SK-OV-3, 21 µM.

On to `COc1ccc(/C=C\c2cc(OC)c(OC)c(OC)c2)cc1O` [COMBRETASTATIN A4], for which the GI50 in the data set on NCI-H460 was found to be 0.005 µM; with DU-145, 0.00602 µM; with SK-OV-3, 0.00506 µM.

With `COc1ccc2c(c1C#N)CC/C(=C\c1cc(OC)c(OC)c(OC)c1)C2=O`, the IC50 on Tubulin is greater than 20 µM. The GI50 in the data set on NCI-H460 was found to be 44.4 µM; in the data set with DU-145 it was 57.2 µM; in the data set on SK-OV-3, 33.3 µM.

In turn, `COc1ccc2c(c1Br)CC[C@H]1[C@H](c3cc(OC)c(OC)c(OC)c3)[C@@H]21` gave an IC50 at Tubulin greater than 20 µM. For the same compound, the GI50 with NCI-H460 was determined as 59.2 µM; in the data set with DU-145, 61.5 µM; in the data set on SK-OV-3, 108 µM.

The compound `COc1ccc2c(O)c(Cc3cc(OC)c(OC)c(OC)c3)ccc2c1` had an IC50 at Tubulin of 17 µM. In addition, the GI50 in the data set with NCI-H460 amounted to 13.4 µM; in the data set on DU-145, 8.84 µM; in the data set with SK-OV-3 it was 7.5 µM. Moreover, the Activity entry in the data set with HUVEC is on record as “Toxic”.

Take `COc1ccc2c(c1Br)CCC/C(=C\c1cc(OC)c(OC)c(OC)c1)C2=O`: the IC50 at Tubulin is greater than 20 µM. Moreover, the GI50 in the data set with NCI-H460 was 4.44 µM; in the data set on DU-145 it was 9.91 µM; with SK-OV-3 it was 8.5 µM.

On to `COc1ccc2c(c1N)CCC/C(=C\c1cc(OC)c(OC)c(OC)c1)C2=O`, for which the IC50 against Tubulin is greater than 20 µM. Also, the inhibition (in general, how much of the control response was suppressed) on Tubulin (Homo sapiens) was 0.34%. Also, the GI50 turned out to be 0.733 µM in the data set on NCI-H460, 0.237 µM with DU-145 and 0.936 µM in the data set on SK-OV-3. Besides, the Activity entry in the data set on HUVEC is reported as “Non-Toxic”. Further, the selectivity ratio in data set [1], in [2] and in data set [3] was 100 each time.

Regarding `COc1ccc2c(c1)CC[C@H]1[C@H](c3cc(OC)c(OC)c(OC)c3)[C@@H]21`, on Tubulin, the IC50 is greater than 20 µM. Moreover, the GI50 worked out at 38.8 µM with NCI-H460, 41.1 µM with DU-145 and 54.5 µM in the data set with SK-OV-3.

Regarding `COc1ccc2c(c1O)CCC(=C\c1cc(OC)c(OC)c(OC)c1)/C2=N\O`, on Tubulin, the IC50 was greater than 20 µM. Further, the GI50 in the data set on NCI-H460 was determined as 22.8 µM; with DU-145 it was 23.9 µM; in the data set on SK-OV-3, 38.2 µM.

Consider `COc1cccc2c1C(=O)c1c(O)c3c(c(O)c1C2=O)C[C@@](O)(C(=O)CO)C[C@@H]3O[C@H]1C[C@H](N)[C@H](O)[C@H](C)O1` [DOXORUBICIN], for which the GI50 was found to be 0.0547 µM with NCI-H460, 0.108 µM in the data set on DU-145 and 0.0875 µM with SK-OV-3.

At Tubulin, `COc1ccc2c(c1Br)CCC(=C\c1cc(OC)c(OC)c(OC)c1)/C2=N\O` yielded an IC50 greater than 20 µM. In addition, the values for the GI50 in the data set with NCI-H460, in the data set with DU-145 and with SK-OV-3 were 47 µM, 50.1 µM and 80.1 µM, respectively.

`COc1ccc2c(c1O)CCC/C(=C\c1cc(OC)c(OC)c(OC)c1)C2=O` yielded an IC50 on Tubulin greater than 20 µM. At Tubulin (Homo sapiens), this compound registered an inhibition of 14%. Besides, the figures for the GI50 in the data set with NCI-H460, with DU-145 and with SK-OV-3 were 0.635 µM, 0.456 µM and 0.941 µM, respectively. Besides, the Activity entry with HUVEC is “Non-Toxic”. The selectivity ratio in [1], in data set [2] and in [3] was 10 each time.

As to `COc1ccc2c(c1O)CC/C(=C\c1cc(OC)c(OC)c(OC)c1)C2=O`, at Tubulin, the IC50 is greater than 20 µM. The GI50 is 6.44 µM with NCI-H460, 5.49 µM with DU-145 and 6.29 µM in the data set with SK-OV-3. The Activity result in the data set with HUVEC is recorded as “Toxic”.

Consider `COc1cc(Cc2ccc3c(O)c(OC)ccc3c2O)cc(OC)c1OC`, for which the GI50 in the data set with NCI-H460 worked out at 24.4 µM; in the data set on DU-145, 23.4 µM; in the data set with SK-OV-3, 21.9 µM.

For the compound `COc1cc(Cc2ccc3c(N)c(OC)ccc3c2O)cc(OC)c1OC`, the GI50 with NCI-H460 came out at 65.2 µM; in the data set with DU-145, 49.7 µM; with SK-OV-3, 16.4 µM.

As for `CC(=O)O[C@H]1C(=O)[C@@]2(C)[C@H]([C@H](OC(=O)c3ccccc3)[C@]3(O)C[C@H](OC(=O)[C@H](O)[C@@H](NC(=O)c4ccccc4)c4ccccc4)C(C)=C1C3(C)C)[C@]1(OC(C)=O)CO[C@@H]1C[C@@H]2O` [PACLITAXEL], the GI50 is 0.00165 µM in the data set with NCI-H460, 0.00152 µM with DU-145 and 0.00136 µM in the data set with SK-OV-3.

With `COc1cc(/C=C2\CCCc3c(ccc(OC)c3[N+](=O)[O-])C2=O)cc(OC)c1OC`, the half-maximal inhibitory concentration (IC50) at Tubulin is greater than 20 µM. In addition, the GI50 is 5.96 µM in the data set on NCI-H460, 5.94 µM in the data set with DU-145 and 16.1 µM in the data set with SK-OV-3.

On Tubulin, `COc1ccc2c(c1Br)CC/C(=C\c1cc(OC)c(OC)c(OC)c1)C2=O` yielded an IC50 greater than 20 µM. The GI50 was 22.6 µM in the data set on NCI-H460, 27.6 µM with DU-145 and 29.6 µM in the data set with SK-OV-3.
